Assay results taken from ChEMBL document CHEMBL5058577, “EUbOPEN Chemogenomics Library 2 (Multiplex)” (2022).

Tested on: Fibroblast
Test: Multiplex assay against human fibroblast
Assay type: toxicity, cell-based
Method in brief: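 Imaging took place on a CQ1 microscope at 37°C and 5% CO2 once compound had been added to live cells stained at seeding with Hoechst33342, BioTracker Green Microtubule Cytoskeleton Dye, MitoTracker Red and Annexin V Alexa Fluor 680. CellPathfinder machine-learning gating classed cells as Hoechst high-intensity objects or normal cells, classed normal cells as having healthy, pyknosed or fragmented nuclei, and classed pyknosed cells as mitotic or apoptotic. Tubulin, mitochondrial-mass and membrane-permeability phenotypes are per cents of the healthy-nucleus cells.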

[1] = 12 h, 1 µM, compound concentration 1 uM, replicate 1
[2] = 12 h, 1 µM, compound concentration 1 uM, replicate 2
[3] = 12 h, 10 µM, compound concentration 10 uM, replicate 1
[4] = 12 h, 10 µM, compound concentration 10 uM, replicate 2
[5] = 24 h, 1 µM, compound concentration 1 uM, replicate 1
[6] = 24 h, 1 µM, compound concentration 1 uM, replicate 2
[7] = 24 h, 10 µM, compound concentration 10 uM, replicate 1
[8] = 24 h, 10 µM, compound concentration 10 uM, replicate 2
[9] = 48 h, 1 µM, compound concentration 1 uM, replicate 1
[10] = 48 h, 1 µM, compound concentration 1 uM, replicate 2
[11] = 48 h, 10 µM, compound concentration 10 uM, replicate 1
[12] = 48 h, 10 µM, compound concentration 10 uM, replicate 2

COc1cc(C(=O)N(CCCc2ccccc2)Cc2ccc(CC(=O)O)cc2)cc(OC)c1C
Population Apoptotic (%) [1]: 63% | Population Fragmented Nuclei (%) [1]: 14% | Population Healthy Nuclei (%) [1]: 73% | Population Hoechst High Intensity Objects (%) [1]: 2% | Population Membrane Permeable-Phenotype (%) [1]: 0% | Population Mitochondria Different-Phenotype (%) [1]: 0% | Population Mitotic Cells (%) [1]: 36% | Population Normal (%) [1]: 97% | Population Pyknosed Nuclei (%) [1]: 12% | Population Tubulin-Different-Phenotype (%) [1]: 15% | Total Cell Count [1]: 160 | Population Apoptotic (%) [2]: 42% | Population Fragmented Nuclei (%) [2]: 37% | Population Healthy Nuclei (%) [2]: 45% | Population Hoechst High Intensity Objects (%) [2]: 4% | Population Membrane Permeable-Phenotype (%) [2]: 11% | Population Mitochondria Different-Phenotype (%) [2]: 5% | Population Mitotic Cells (%) [2]: 57% | Population Normal (%) [2]: 95% | Population Pyknosed Nuclei (%) [2]: 16% | Population Tubulin-Different-Phenotype (%) [2]: 36% | Total Cell Count [2]: 176 | Population Apoptotic (%) [3]: 41% | Population Fragmented Nuclei (%) [3]: 16% | Population Healthy Nuclei (%) [3]: 70% | Population Hoechst High Intensity Objects (%) [3]: 2% | Population Membrane Permeable-Phenotype (%) [3]: 0% | Population Mitochondria Different-Phenotype (%) [3]: 5% | Population Mitotic Cells (%) [3]: 58% | Population Normal (%) [3]: 97% | Population Pyknosed Nuclei (%) [3]: 12% | Population Tubulin-Different-Phenotype (%) [3]: 28% | Total Cell Count [3]: 197 | Population Apoptotic (%) [4]: 45% | Population Fragmented Nuclei (%) [4]: 25% | Population Healthy Nuclei (%) [4]: 61% | Population Hoechst High Intensity Objects (%) [4]: 4% | Population Membrane Permeable-Phenotype (%) [4]: 7% | Population Mitochondria Different-Phenotype (%) [4]: 4% | Population Mitotic Cells (%) [4]: 54% | Population Normal (%) [4]: 95% | Population Pyknosed Nuclei (%) [4]: 13% | Population Tubulin-Different-Phenotype (%) [4]: 47% | Total Cell Count [4]: 181 | Population Apoptotic (%) [5]: 68% | Population Fragmented Nuclei (%) [5]: 11% | Population Healthy Nuclei (%) [5]: 77% | Population Hoechst High Intensity Objects (%) [5]: 1% | Population Membrane Permeable-Phenotype (%) [5]: 0% | Population Mitochondria Different-Phenotype (%) [5]: 0% | Population Mitotic Cells (%) [5]: 31% | Population Normal (%) [5]: 98% | Population Pyknosed Nuclei (%) [5]: 10% | Population Tubulin-Different-Phenotype (%) [5]: 13% | Total Cell Count [5]: 156 | Population Apoptotic (%) [6]: 52% | Population Fragmented Nuclei (%) [6]: 44% | Population Healthy Nuclei (%) [6]: 41% | Population Hoechst High Intensity Objects (%) [6]: 4% | Population Membrane Permeable-Phenotype (%) [6]: 1% | Population Mitochondria Different-Phenotype (%) [6]: 6% | Population Mitotic Cells (%) [6]: 48% | Population Normal (%) [6]: 95% | Population Pyknosed Nuclei (%) [6]: 13% | Population Tubulin-Different-Phenotype (%) [6]: 28% | Total Cell Count [6]: 189 | Population Apoptotic (%) [7]: 55% | Population Fragmented Nuclei (%) [7]: 12% | Population Healthy Nuclei (%) [7]: 76% | Population Hoechst High Intensity Objects (%) [7]: 1% | Population Membrane Permeable-Phenotype (%) [7]: 1% | Population Mitochondria Different-Phenotype (%) [7]: 6% | Population Mitotic Cells (%) [7]: 45% | Population Normal (%) [7]: 98% | Population Pyknosed Nuclei (%) [7]: 10% | Population Tubulin-Different-Phenotype (%) [7]: 25% | Total Cell Count [7]: 192 | Population Apoptotic (%) [8]: 40% | Population Fragmented Nuclei (%) [8]: 25% | Population Healthy Nuclei (%) [8]: 61% | Population Hoechst High Intensity Objects (%) [8]: 4% | Population Membrane Permeable-Phenotype (%) [8]: 5% | Population Mitochondria Different-Phenotype (%) [8]: 0% | Population Mitotic Cells (%) [8]: 59% | Population Normal (%) [8]: 96% | Population Pyknosed Nuclei (%) [8]: 13% | Population Tubulin-Different-Phenotype (%) [8]: 41% | Total Cell Count [8]: 175 | Population Apoptotic (%) [9]: 90% | Population Fragmented Nuclei (%) [9]: 21% | Population Healthy Nuclei (%) [9]: 72% | Population Hoechst High Intensity Objects (%) [9]: 1% | Population Membrane Permeable-Phenotype (%) [9]: 0% | Population Mitochondria Different-Phenotype (%) [9]: 0% | Population Mitotic Cells (%) [9]: 10% | Population Normal (%) [9]: 98% | Population Pyknosed Nuclei (%) [9]: 6% | Population Tubulin-Different-Phenotype (%) [9]: 17% | Total Cell Count [9]: 168 | Population Apoptotic (%) [10]: 52% | Population Fragmented Nuclei (%) [10]: 50% | Population Healthy Nuclei (%) [10]: 41% | Population Hoechst High Intensity Objects (%) [10]: 2% | Population Membrane Permeable-Phenotype (%) [10]: 3% | Population Mitochondria Different-Phenotype (%) [10]: 9% | Population Mitotic Cells (%) [10]: 47% | Population Normal (%) [10]: 97% | Population Pyknosed Nuclei (%) [10]: 8% | Population Tubulin-Different-Phenotype (%) [10]: 40% | Total Cell Count [10]: 211 | Population Apoptotic (%) [11]: 77% | Population Fragmented Nuclei (%) [11]: 25% | Population Healthy Nuclei (%) [11]: 65% | Population Hoechst High Intensity Objects (%) [11]: 2% | Population Membrane Permeable-Phenotype (%) [11]: 1% | Population Mitochondria Different-Phenotype (%) [11]: 5% | Population Mitotic Cells (%) [11]: 22% | Population Normal (%) [11]: 97% | Population Pyknosed Nuclei (%) [11]: 9% | Population Tubulin-Different-Phenotype (%) [11]: 32% | Total Cell Count [11]: 195 | Population Apoptotic (%) [12]: 58% | Population Fragmented Nuclei (%) [12]: 38% | Population Healthy Nuclei (%) [12]: 54% | Population Hoechst High Intensity Objects (%) [12]: 5% | Population Membrane Permeable-Phenotype (%) [12]: 5% | Population Mitochondria Different-Phenotype (%) [12]: 3% | Population Mitotic Cells (%) [12]: 41% | Population Normal (%) [12]: 94% | Population Pyknosed Nuclei (%) [12]: 6% | Population Tubulin-Different-Phenotype (%) [12]: 46% | Total Cell Count [12]: 187
